Results from different studies.
Lines come from different studies, so protocols differ.
Read-out: cell growth or viability

| SMILES | cell line | assay | conditions | measurement | result |
| --- | --- | --- | --- | --- | --- |
| Cc1cc(C)n(C(=S)[S][Au][PH](CCCCCC[PH]([Au][S]C(=S)n2nc(C)cc2C)(c2ccccc2)c2ccccc2)(c2ccccc2)c2ccccc2)n1 | TK-10 | – | – | GI50 | 1210 nM |
| COc1cc(Nc2nccc(-c3cnn4nc(OC)ccc34)n2)cc(C(F)(F)F)c1 | LoVo | ATP luminescence | – | IC50 | 160 nM |
| CC(C)c1cc(C(=O)N2Cc3ccccc3C2)c(O)c2c1C(=NO)CC2 | UMUC3 | ATP luminescence | 72 h | IC50 | 51600 nM |
| Cc1c(NC(=O)c2ccc(C(C)(C)C)cc2)cccc1-c1cn(C)c(=O)c(Nc2ccc(C(=O)N3CCOCC3)cc2)n1 | U2932 | – | 48 h | GI50 | > 10000 nM |
| COc1ccc(-c2nc(NN=C3C(=O)Nc4ccc(Br)cc43)c3ccccc3n2)cc1OC | HT-29 | – | 10 µM | inhibition | 70.8% |
| CC(C)c1cc(C(=O)N2Cc3ccccc3C2)c(O)c2c1C=CC2 | UMUC3 | ATP luminescence | 72 h | IC50 | 59400 nM |
| C/C=C/C[C@H](C)[C@@H](OC)[C@@H](C)[C@H](O)C[C@H]1OC(=O)C=C[C@H]1CC | A2780 | MTT | 48 h | GI50 | 41 nM |
| Cc1c(CN(C)C(=O)/C=C/c2cnc3c(c2)CC(CCN)C(=O)N3)oc2ccccc12 (centres unmarked) | IMR-90 | resazurin | 30 µM, 72 h | inhibition | 12% |
| Cc1nc2ccc(Cl)cc2c(=O)n1NC(=O)CCl | LoVo | LDH | 200 µg/mL, 24 h | viability | 89.5% |
| Cn1c(=O)c(NN=C2C(=O)Nc3ccccc32)nc2ccccc21 | HT-29 | – | 30 µM | inhibition | 73% |
| COc1cc(-c2ccc(-c3ccc(C(=N)N)nc3)s2)cc(OC)c1OC | TK-10 | – | – | GI50 | 3190 nM |
| COc1cc(/C=N/n2c(C)nc3ccc(C)cc3c2=O)ccc1OCc1ccccc1 | LoVo | LDH | 200 µg/mL, 24 h | viability | 76.5% |
| Cc1c(-c2cccc(C(F)(F)F)c2)sc2[nH]c(=O)n([C@H](C)c3cccc4ccccc34)c(=O)c12 | NCI-H1650 | fluorescence | 10 µM | inhibition | > 80% |
| Cc1ccc2c(c1)C(=NNc1nnc(Cc3ccccc3)c3ccccc13)C(=O)N2 | HT-29 | – | 30 µM | inhibition | 89.1% |
| C=CC(=O)Nc1cc(-n2c(=O)ccc3cnc4ccc(-c5ccc(NS(C)(=O)=O)cc5)cc4c32)ccc1C | U2932 | – | 48 h | GI50 | 2150 nM |
| COc1cc(/C=N/n2c(C)nc3ccc(Br)cc3c2=O)ccc1OCc1ccc(Cl)cc1 | LoVo | LDH | 200 µg/mL, 24 h | viability | 80% |
| COc1ccc(-c2ccc(-c3ccc(C(=N)N)nc3)s2)cc1 | TK-10 | – | – | GI50 | 1890 nM |
